The record followed here is ChEMBL document CHEMBL4673226, “Development of 5-Aminopyrazole-4-carboxamide-based Bumped-Kinase Inhibitors for Cryptosporidiosis Therapy” (J Med Chem, 2019).

Molecules are shown by their SMILES. Active and inactive are the calls of the source. The rule behind the calls is not given here.

The nature of series [1]: Toxicity in mouse at 100 to 200 mg/kg, po QD for 7 days. Conditions: in vivo, 168 h, dose 100-200 mg/kg, time 7 day. It is filed as organism-based.
Series [2] in a line: Toxicity in mouse assessed as effect on CBC parameters by measuring white blood cell counts at 200 mg/kg, po QD for 7 days by histological analysis (reference value: […] +/- […] 10^3/uL). It is filed as organism-based. Conditions: in vivo, 168 h, time 7 day.
Series [3] in a line: Toxicity in mouse assessed as effect on CBC parameters by measuring lymphocytes counts at 100 mg/kg, po QD for 7 days by histological analysis (reference value: 4060 +/- 1266 ABS/uL). It is filed as organism-based. As to conditions: in vivo, 168 h, time 7 day.
Series [4] can be described thus: Toxicity in mouse assessed as induction of organ abnormalities at 100 to 200 mg/kg, po QD for 7 days by histological analysis. It is filed as organism-based. As to conditions: in vivo, 168 h, dose 100-200 mg/kg, time 7 day.
Series [5] can be described thus: Toxicity in mouse assessed as effect on CBC parameters by measuring lymphocytes counts at 200 mg/kg, po QD for 7 days by histological analysis (reference value: 4060 +/- 1266 ABS/uL). In kind it is organism-based. Conditions: in vivo, 168 h, time 7 day.
Series [6] in a line: Toxicity in human CRL-8155 cells. It is filed as cell-based.
A short description of series [7]: Toxicity in mouse assessed as induction of distress at 100 to 400 mg/kg, po. In kind it is organism-based. As to conditions: in vivo, dose 100-400 mg/kg.
Series [8] in a line: Toxicity in mouse assessed as effect on CBC parameters by measuring white blood cell counts at 100 mg/kg, po QD for 7 days by histological analysis (reference value: […] +/- […] 10^3/uL). In kind it is organism-based. As to conditions: in vivo, 168 h, time 7 day.
Another series has as its system HepG2. In words: Toxicity in human HepG2 cells. It is filed as cell-based.
Series [9] can be described thus: Toxicity in mouse at 100 to 400 mg/kg, po. Conditions: in vivo, dose 100-400 mg/kg. In kind it is organism-based.
Series [10] in a line: Toxicity in mouse assessed as effect on CBC parameters at 150 to 300 mg/kg, po QD for 7 days. It is filed as organism-based. As to conditions: in vivo, 168 h, dose 150-300 mg/kg, time 7 day.
Series [11] can be described thus: Protein binding in mouse plasma by dialysis method.
The conditions of series [12]: mouse, in vivo, po, 30 mg/kg, 168 h.
A short description of series [13]: Toxicity in mouse assessed as effect on organ parameters at 150 to 300 mg/kg, po QD for 7 days by histological analysis. It is filed as organism-based. Conditions: in vivo, 168 h, dose 150-300 mg/kg, time 7 day.
The target in series [14] is Proto-oncogene tyrosine-protein kinase Src (Homo sapiens, UniProt P12931). In words: Inhibition of SRC (unknown origin). In kind it is ADME.
Proto-oncogene tyrosine-protein kinase Src, sequence (P12931 2-536 limits assumed): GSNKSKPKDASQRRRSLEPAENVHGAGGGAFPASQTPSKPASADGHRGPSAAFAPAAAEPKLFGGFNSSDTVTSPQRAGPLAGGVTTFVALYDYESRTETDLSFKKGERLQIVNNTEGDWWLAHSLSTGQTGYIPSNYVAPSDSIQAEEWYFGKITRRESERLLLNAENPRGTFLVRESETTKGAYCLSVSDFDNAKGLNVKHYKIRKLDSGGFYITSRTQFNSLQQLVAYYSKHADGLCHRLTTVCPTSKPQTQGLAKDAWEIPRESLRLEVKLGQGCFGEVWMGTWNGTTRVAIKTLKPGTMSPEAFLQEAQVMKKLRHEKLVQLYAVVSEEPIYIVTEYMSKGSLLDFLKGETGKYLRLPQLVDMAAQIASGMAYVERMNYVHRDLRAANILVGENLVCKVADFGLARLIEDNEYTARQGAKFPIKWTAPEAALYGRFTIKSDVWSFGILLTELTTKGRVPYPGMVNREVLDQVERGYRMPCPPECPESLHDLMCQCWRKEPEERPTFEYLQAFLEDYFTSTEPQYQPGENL
Series [15] is described as follows: Clearance in mouse at 25 mg/kg, po. It is filed as ADME, organism-based. Conditions: in vivo.
The nature of series [16]: Protein binding in human plasma by dialysis method.
Series [17] in a line: Toxicity in mouse at 150 to 600 mg/kg, po. In kind it is organism-based. Conditions: in vivo, dose 150-600 mg/kg. In a few lines: (§1)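 Escalating single oral doses were given to mice until toxicity signs appeared. Regimens were 100, 150, 200 and 250 mg/kg, and 150, 200, 300, 400 and 600 mg/kg. Escalation was limited by solubility in the dosing solution.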
For series [18], the system named is Cryptosporidium parvum. Description: Antimicrobial activity against nano-luciferase-expressing Cryptosporidium parvum infected in IFN-gamma KO B6.129S7-Ifngtm1Ts/J mouse assessed as log reduction of infection at 60 mg/kg, po BID for 5 days beginning on day 6 post infection relative untreated control. It is filed as functional. As to conditions: time 5 day.
Series [19] concerns Cryptosporidium parvum. In words: Antimicrobial activity against nano-luciferase-expressing Cryptosporidium parvum infected in IFN-gamma KO B6.129S7-Ifngtm1Ts/J mouse assessed as log reduction of infection at 60 mg/kg, po QD for 5 days beginning on day 6 post infection relative untreated control. Conditions: time 5.0 day.
For series [20], the system named is Cryptosporidium parvum. Description: Antimicrobial activity against nano-luciferase-expressing Cryptosporidium parvum infected in IFN-gamma KO B6.129S7-Ifngtm1Ts/J mouse assessed as log reduction of infection at 30 mg/kg, po BID for 5 days beginning on day 6 post infection relative untreated control. It is filed as functional, organism-based. Conditions: time 5.0 day.

The nature of series [21]: Toxicity in mouse assessed as induction of distress at 150 to 600 mg/kg, po. In kind it is organism-based. Conditions: in vivo, dose 150-600 mg/kg. In a few lines:
as §1

The nature of series [22]: Toxicity in mouse assessed as effect on serum chemistry parameters at 150 to 300 mg/kg, po QD for 7 days. In kind it is organism-based. As to conditions: in vivo, 168 h, dose 150-300 mg/kg, time 7 day.
Series [23] is described as follows: Inhibition of Cryptosporidium parvum CDPK1 assessed as reduction in ATP consumption using BioSyntide-2 substrate incubated for 90 mins by luciferase reporter gene assay.
The test system of series [24] is Cryptosporidium parvum. Description: Antimicrobial activity against nano-luciferase-expressing Cryptosporidium parvum infected in IFN-gamma KO B6.129S7-Ifngtm1Ts/J mouse assessed as log reduction of infection at 15 mg/kg, po BID for 5 days beginning on day 6 post infection relative untreated control. In kind it is functional, organism-based. Conditions: time 5.0 day.

Series [25] in a line: AUC in mouse at 25 mg/kg, po. As to conditions: in vivo. On the set-up: dose 25 mg/kg. In kind it is ADME, organism-based.
Series [26] relates to Cryptosporidium parvum. In words: Antimicrobial activity against nano-luciferase-expressing Cryptosporidium parvum infected in IFN-gamma KO B6.129S7-Ifngtm1Ts/J mouse assessed as log reduction of infection at 5 mg/kg, po BID for 5 days beginning on day 6 post infection relative untreated control. It is filed as functional, organism-based. Conditions: time 5.0 day.
In series [27] the test system is Cryptosporidium parvum. Description: Antimicrobial activity against nano-luciferase-expressing Cryptosporidium parvum infected in IFN-gamma KO B6.129S7-Ifngtm1Ts/J mouse assessed as log reduction of infection at 120 mg/kg, po QD for 5 days beginning on day 6 post infection relative untreated control. As to conditions: time 5.0 day. It is filed as functional, organism-based.

Series [28] can be described thus: Toxicity in mouse at 150 to 300 mg/kg, po QD for 7 days. Conditions: in vivo, 168 h, dose 150-300 mg/kg, time 7 day. In kind it is organism-based.
Series [29] in a line: Cardiotoxicity in rat. In kind it is toxicity.

`CC(C)(CO)Cn1nc(-c2ccc3cc(OC4CC4)ccc3c2)c(C(N)=O)c1N`: the Activity entry in series [1] is listed as “Non-Toxic”; in series [2], 1.5 10^3 /uL; in series [3], 1194 abs/uL; in [4], “Non-Toxic”; in series [5] it was 1301 abs/uL; in series [6], “Non-Toxic”. Also, the Activity result is recorded as “Non-Toxic” in series [7], 1.5 10^3 /uL in series [8], “Non-Toxic” in the series on HepG2 and “Non-Toxic” in series [9].
`CCOc1ccc2cc(-c3nn(C(C)(C)CCO)c(N)c3C(N)=O)ccc2c1`: the Activity entry in series [10], in [13], in [17], in series [21], in series [22] and in series [6] was “Non-Toxic” each time. Moreover, the Activity result (in [28]; with HepG2) was “Non-Toxic” throughout. Further, the PPB in series [11] is on record as 94%; in series [16], 99%. The concentration in series [12] peaked (Cmax) at 510 nM. Also, the values for the IC50 in series [14] and in series [23] were over 10000 nM and 2.5 nM, respectively. The molecule also came in with a CL/F in series [15] of 11.1 mL/min. The log reduction with Cryptosporidium parvum [18] came to 3.37. Besides, the outcome with Cryptosporidium parvum [19], with Cryptosporidium parvum [24] and in the series with Cryptosporidium parvum [26] was inactive. Moreover, the result in the series with Cryptosporidium parvum [20] and with Cryptosporidium parvum [27] was Active. The same molecule showed an exposure (AUC) in series [25] of 144.5 µmol·min/L.
For `CCOc1ccc2cc(-c3nn(C(C)(C)C)c(N)c3C(N)=O)cnc2c1`, in [29], the Activity entry is reported as “Toxic”.
